The target in series [1] is Botulinum neurotoxin type A (Clostridium botulinum) (UniProt P0DPI0). The series is described as follows: Inhibition of Clostridium botulinum recombinant BoNT/A light chain using N-terminal acetylated, C-terminal aminated SNAP-25 (187-203) as substrate at 20 uM by reverse-phase HPLC analysis. In a few lines: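 Recombinant BoNT/A LC with SNAP-25 187–203 peptide substrate in 40 mM HEPES–0.05% Tween, pH 7.3, with 0.5 mg/mL BSA and 50 μM excess Zn, at 37 °C. Quenched with TFA; reverse-phase HPLC product/substrate peak areas give percent inhibition, run in duplicate.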

The target of series [2] is Botulinum neurotoxin type A (Clostridium botulinum, UniProt P0DPI0). The series is described as follows: Inhibition of Clostridium botulinum recombinant BoNT/A light chain using N-terminal acetylated, C-terminal aminated SNAP-25 (187-203) as substrate by reverse-phase HPLC analysis. The gist of the method: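 Same HPLC LC cleavage assay (pH 7.3 HEPES/Tween, BSA, excess Zn, 37 °C). […] Ki comes from velocity versus substrate at several inhibitor levels, globally fit to a competitive model.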

Series [3] relates to Plasmodium falciparum. The series is described as follows: Antimalarial activity against CQ-resistant, MFQ-susceptible Plasmodium falciparum W2 clone Indochina 1 isolate assessed as inhibition of parasite proliferation by MSF assay. Type of series: functional, organism-based. In a few lines:
(§1)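 SYBR Green I fluorescence (MSF) microtiter drug-sensitivity assay: malarial DNA content is the measure of in vitro parasite proliferation. Resistance index is the IC90 ratio of the resistant strain to D6.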

The test system of series [4] is Plasmodium falciparum. The series is described as follows: Antimalarial activity against CQ, MFQ-susceptible Plasmodium falciparum D6 clone Sierra 1/UNC isolate assessed as inhibition of parasite proliferation by MSF assay. It is filed as functional, organism-based. The gist of the method:
as §1

For series [5], the system named is Plasmodium falciparum. The series is described as follows: Antimalarial activity against CQ, MFQ-resistant Plasmodium falciparum TM91C235 clone Southeast asian isolate assessed as inhibition of parasite proliferation by MSF assay. It is filed as functional, organism-based. In a few lines: as §1
Series [6] relates to Plasmodium falciparum. Briefly: Resistance index, ratio of IC90 for CQ, MFQ-resistant Plasmodium falciparum TM91C235 clone Southeast asian isolate to IC90 for CQ, MFQ-susceptible Plasmodium falciparum D6 clone Sierra 1/UNC isolate. It is filed as functional. In a few lines:
as §1

The subject of series [7] is Plasmodium falciparum. The series is described as follows: Resistance index, ratio of IC90 for CQ-resistant, MFQ-susceptible Plasmodium falciparum W2 clone Indochina 1 isolate to IC90 for CQ, MFQ-susceptible Plasmodium falciparum D6 clone Sierra 1/UNC isolate. Type of series: functional. In a few lines:
as §1

Series [8] deals with HepG2. The series is described as follows: Cytotoxicity against human HepG2 cells assessed as cell viability after 48 hrs by MTT assay. Type of series: cell-based. To be noted: HepG2, 48 h. (In general: Tetrazolium assays rely on reduction of a dye to a coloured formazan, in cell work by metabolically active cells.)
Series [9] can be described thus: Selectivity index, ratio of IC50 for human HepG2 cells to IC50 for CQ-resistant, MFQ-susceptible Plasmodium falciparum W2 clone Indochina 1 isolate. Type of series: toxicity, cell-based. To be noted: read-out: Ratio IC50.
A short description of series [10]: Selectivity index, ratio of IC50 for human HepG2 cells to IC50 for CQ, MFQ-susceptible Plasmodium falciparum D6 clone Sierra 1/UNC isolate. It is filed as toxicity, cell-based. As to conditions: read-out: Ratio IC50.
Series [11] in a line: Selectivity index, ratio of IC50 for human HepG2 cells to IC50 for CQ, MFQ-resistant Plasmodium falciparum TM91C235 clone Southeast asian isolate. Type of series: toxicity, cell-based. To be noted: read-out: Ratio IC50.

Botulinum neurotoxin type A (Clostridium botulinum), sequence (P0DPI0 2-448 limits assumed): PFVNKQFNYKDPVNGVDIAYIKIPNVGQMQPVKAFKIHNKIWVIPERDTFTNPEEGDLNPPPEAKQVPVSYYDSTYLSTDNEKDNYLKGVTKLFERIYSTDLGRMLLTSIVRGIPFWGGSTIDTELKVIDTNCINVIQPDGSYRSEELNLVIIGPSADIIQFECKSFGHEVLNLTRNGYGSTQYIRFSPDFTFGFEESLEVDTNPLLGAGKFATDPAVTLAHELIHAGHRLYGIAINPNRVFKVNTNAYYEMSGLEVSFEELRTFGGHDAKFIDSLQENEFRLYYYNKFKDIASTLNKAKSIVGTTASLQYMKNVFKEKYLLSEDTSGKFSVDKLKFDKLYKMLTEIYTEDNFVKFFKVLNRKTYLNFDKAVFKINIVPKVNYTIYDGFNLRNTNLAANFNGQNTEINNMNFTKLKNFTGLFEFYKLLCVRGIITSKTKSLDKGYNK
Botulinum neurotoxin type A, sequence (P0DPI0 2-448 limits assumed): as above

As a reminder, the inhibition is the percentage by which the read-out fell short of the control. One may read the IC50 as the concentration that gives 50% inhibition. The IC90 is the concentration needed for an effect of 90%. `CC(=O)O[C@H]1C[C@H]2[C@@H]([C@H](OC(C)=O)C[C@@H]3C[C@H](NC(=O)OC(C)(C)C)CC[C@@]32C)[C@@H]2CC[C@H]([C@H](C)CCCN(C)CCNc3ccnc4cc(Cl)ccc34)[C@@]12C`: the inhibition in series [1] is 30%. Further, the half-inhibitory concentration (IC50) in series [2] was 6780 nM; in [3], 8.05 nM; in series [4], 8.93 nM; in series [5], 16.3 nM; in series [8] it was 2360 nM. For the same compound, the results for the IC90 in series [3], in series [4] and in series [5] were 11.7 nM, 10.9 nM and 22.6 nM, respectively. The Ratio amounted to 2.07 in series [6] and 1.07 in series [7]. The selectivity ratio in series [9] is 293; in series [10], 264; in series [11] it was 144.
Broadly, the Ki is a measure of affinity in units of concentration, obtained from inhibition or displacement. `CC(=O)O[C@@H]1CC[C@@]2(C)[C@@H](C1)C[C@@H](OC(C)=O)[C@@H]1[C@@H]2C[C@H](OC(C)=O)[C@]2(C)[C@@H]([C@H](C)CCCNCCCNc3ccnc4cc(Cl)ccc34)CC[C@@H]12`: in [1], the inhibition turned out to be 81.4%. The IC50 is 2280 nM in [2]; 9.42 nM in series [3]; 9.72 nM in series [4]; 14.5 nM in series [5]; 980 nM in series [8]. Besides, the inhibition constant Ki in series [2] was determined as 5670 nM. In addition, the results for the IC90 in [3], in series [4] and in series [5] were 19 nM, 13.8 nM and 31.9 nM, respectively. For the same compound, the results for the Ratio in [6] and in [7] were 2.31 and 1.38, respectively. Moreover, the selectivity ratio in [9] is 104; in [10], 101; in series [11], 67.
In the case of `CC(=O)O[C@@H]1CC[C@@]2(C)[C@@H](C1)C[C@@H](OC(C)=O)[C@@H]1[C@@H]2C[C@H](OC(C)=O)[C@]2(C)[C@@H]([C@H](C)CCCN(C)CCNc3ccnc4cc(Cl)ccc34)CC[C@@H]12`, the inhibition in [1] worked out at 33.3%. The inhibition constant Ki in [2] is 34500 nM. The half-maximal inhibitory concentration (IC50) in series [3] came to 18.6 nM; in [4], 7.47 nM; in series [5], 23 nM; in series [8], 1810 nM. For the same compound, the figures for the 90% effect concentration (IC90) in series [3], in series [4] and in series [5] were 38.6 nM, 19.1 nM and 32.9 nM, respectively. The Ratio was found to be 1.73 in [6] and 2.03 in series [7]. The selectivity ratio came to 98 in [9], 242 in series [10] and 79 in series [11].
`CC(=O)O[C@H]1C[C@H]2[C@@H]([C@H](OC(C)=O)C[C@@H]3C[C@H](NC(=O)OC(C)(C)C)CC[C@@]32C)[C@@H]2CC[C@H]([C@H](C)CCCNCCNc3ccnc4cc(Cl)ccc34)[C@@]12C`: in series [1], the inhibition worked out at 67.4%. For the same compound, the IC50 in series [2] came out at 4900 nM; in series [3] it was 7.34 nM; in [4], 24.1 nM; in series [5], 27.6 nM; in series [8], 12800 nM. Further, the concentration for an effect of 90% (IC90) in series [3] was 12.3 nM; in series [4], 29.5 nM; in [5], 51.9 nM. In addition, the Ratio in series [6] is 1.76; in [7] it was 0.42. For the same compound, the selectivity ratio in series [9] came to 1740; in series [10], 531; in series [11] it was 464.
`C[C@@H]1CC[C@H]2[C@@H](C)C(=O)O[C@@H]3O[C@@]4(C)CC[C@@H]1[C@]32OO4` [ARTEMISININ]: the half-inhibitory concentration (IC50) in [3] came to 6.7 nM; in series [4] it was 9 nM; in series [5] it was 13.4 nM. Besides, the results for the IC90 in [3], in series [4] and in [5] were 11.5 nM, 12.8 nM and 17.4 nM, respectively. The Ratio in series [6] is on record as 1.36; in series [7], 0.9.

The record behind these values is ChEMBL document CHEMBL3259704, “Second generation steroidal 4-aminoquinolines are potent, dual-target inhibitors of the botulinum neurotoxin serotype A metalloprotease and P. falciparum malaria” (J Med Chem, 2014).
